Experimental data: PMC3842382 (Journal of medicinal chemistry, 2013)

Tests used:
mice [1] = settings: cited from earlier work
[2] = tested on: Na+ currents in mouse CAD cells; settings: cited from earlier work
mice [3] = assay: Maximal electroshock seizure; type: in vivo; settings: Mus musculus, ip, read-out: MES ED50
mice [4] = assay: iv Metrazol test; type: in vivo; settings: ip, 25 mg/kg and 81 mg/kg
[5] = tested on: Na+ currents in mouse CAD cells; assay: Whole-cell patch-clamp electrophysiology of Na+ currents in CAD cells; type: cell-based
[6] = tested on: Na+ currents in rat embryonic cortical neurons; assay: Whole-cell patch-clamp electrophysiology of Na+ currents in cortical neurons; type: cell-based; settings: 20 μM
Method in brief: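 Cortical neurons from embryonic day 19 rat cortices were cultured 7–10 days in vitro. Whole-cell voltage clamp was run at room temperature in external solution containing 100 mM NaCl, TEA-Cl, CdCl2, NiCl2 and 4-AP (HEPES, pH 7.3), with 20 μM test compound or 0.1% DMSO control. Slow inactivation was read as the fraction of current available at −50 mV. V1/2 and k came from Boltzmann fits to individual recordings, averaged as mean ± SEM.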

mice [7] = settings: ip; cited from earlier work
rat = settings: oral; cited from earlier work

COC[C@@H](NC(C)=O)C(=O)NCc1ccccc1 [Compound 1, Lacosamide]
anticonvulsant activity in scMet model (mice [1]): did not display anticonvulsant activity

NCc1ccc(OCc2cccc(F)c2)cc1 [Compound 22]
effect on fast inactivation [2]: affected fast inactivation | frequency (use)-dependent blockage of Na+ currents [2]: displayed frequency (use)-dependent blockage

Cl.NCc1ccc(-c2ccccc2)cc1 [Compound 2, (Biphenyl-4-yl)methylammonium Chloride]
ED50 (mice [3]): 30 to 100 mg/kg

Cl.NCc1ccc(-c2cccc(OC(F)(F)F)c2)cc1 [Compound 8, (3′-Trifluoromethoxybiphenyl-4-yl)methylammonium Chloride]
seizure threshold vs control group (mice [4]): no statistical difference from the control group | effect on Na+ channel steady-state activation [5]: did not affect | effect on slopes of fast inactivation [5]: not affected | frequency (use)-dependent inhibition of Na+ currents ([5]; 10 μM, 10 Hz): did not exhibit | effect on steady-state activation (V1/2 and k) [6]: unchanged | frequency (use)-dependent inhibition of Na+ currents [6]: did not exhibit | extent of slow inactivation (fraction of current available at −50 mV) ([6]; vehicle DMSO 0.41): 0.17 ± 0.03 | change in slope values of fast inactivation ([6]; vs control): no commensurate significant changes | hyperpolarizing shift of V1/2 of steady-state fast inactivation ([6]; vs control): ~15.7 mV

CCCC(CCC)C(=O)O [valproate]
MES ED50 (mice [7]): 270 [0.25] (250-340) mg/kg | MES ED50 (rat): 490 [0.5] (350-730) mg/kg

CCC1(c2ccccc2)C(=O)NC(=O)NC1=O [phenobarbital]
MES ED50 (mice [7]): 22 [1.0] (15-23) mg/kg | MES ED50 (rat): 9.1 [5.0] (7.6-12) mg/kg
